* marks the point of attachment. FITC = O=C1OC2(c3ccc(O)cc3Oc3cc(O)ccc32)c2ccc(NC(=S)*)cc21
Assays:
Assay type in all cases: cell-based, mouse
claudin-4 = test: Claudin-4 localization by immunofluorescence; settings: EpH4 cells; for claudin-4 localization: 16 hours; for claudin-4 localization, time course: 400 μM, 16 hours at 4°C
EpH4 cells [1] = test: Apoptosis scored as caspase-3 positive cells; settings: mean ± SEM; for percent apoptosis (caspase-3 positive cells): 200 μM peptide, 16 hours at 37°C; for percentage of cells containing caspase-3 (apoptosis): 2 mM peptide
Procedure, shortened: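 EpH4 monolayers were exposed for 16 h to test compound over a dose range and fixed in 2% PFA (15 min RT). Then 0.5% Triton X-100 for 5 min and 2% BSA for 1 h. Primary: rabbit anti-cleaved caspase-3 (1:100), ± rat anti-ZO-1 (1:50), 1 h. Secondary: Cy3/FITC (1:150), 45 min. Percent positive cells scored; mean ± SEM, n=3-6 wells; unpaired t-test versus untreated.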

claudin-3 = test: Claudin-3 localization by immunofluorescence; settings: EpH4 cells, 16 hours, co-stained with ZO-1
Procedure, shortened: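 EpH4 monolayers were exposed to peptide for 16 h, then fixed in 2% paraformaldehyde for 15 min at room temperature. Permeabilised with 0.5% Triton X-100 and blocked 1 h in 2% BSA. Stained 1 h with rabbit anti-claudin-3 (1:200) and rat anti-ZO-1 (1:50), then 45 min with fluorophore-conjugated donkey secondaries (1:150). Nuclei counterstained with DAPI; confocal z-stacks imaged.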

EpH4 cells [2] = test: Live-cell binding/localization of FITC-labeled peptide at 4°C, EpH4; settings: 400 μM, 1 hour at 4°C; for localization/binding of FITC-peptide at the plasma membrane: live imaging; for fluorescence intensity of FITC: washed in ice cold PBS, background subtracted, mean ± SEM, n=3 separate cultures, p=0.007
Procedure, shortened: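 EpH4 cells were incubated 1 h at 4°C with 400 μM FITC-labelled test compound. Washed in ice-cold PBS and imaged live, without fixation. FITC intensity was measured after background subtraction. Mean ± SEM, n=3 separate cultures.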

caspase-3 = test: Active caspase-3; settings: EpH4 cells
Procedure, shortened: (§1)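 EpH4 cells were grown 4-5 days on 8-well chamber slides to form tight junctions, then exposed to test compound or control peptide for 8, 16 or 24 h (DMSO <0.5% final). For the last 1 h, growth medium held 1X FLICA probe (sulforhodamine-DEVD-fmk for caspase-3/7; carboxyfluorescein-LETD-fmk for caspase-8). Optional 1 μM Hoechst 33342, 5 min 37°C; HBSS wash; 2% PFA, 15 min RT. Mean ± SEM, n=3-6.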

3T3L1 cells [3] = test: Live-cell binding/localization of FITC-labeled peptide at 4°C, 3T3L1; settings: 3T3L1 fibroblast cells, 400 μM, 1 hour at 4°C, live imaging
Procedure, shortened: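 3T3L1 fibroblasts grown in DMEM/F12 with 10% bovine calf serum and plated on glass chamber slides. Given 400 μM FITC-linked D-form test peptide for 1 h at 4°C. Then either 1 h with live caspase-3/7 FLICA indicator at 4°C (time 0), or 30 min, 2 h or 4 h at 37°C before 1 h with indicator. Washed in cold PBS and imaged live without fixation.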

3T3L1 cells [4] = test: Active caspase-3 and -7, live-cell fluorescent indicator, 3T3L1 fibroblasts; settings: 3T3L1 fibroblast cells, 400 μM, 1 hour at 4°C then up to 4 hours at 37°C
Procedure, shortened: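 Live imaging of EpH4 or 3T3L1 cells (3T3L1 in DMEM/F12 with 10% bovine calf serum, split 1:8 every 2-3 days). Cells received 400 μM FITC-labelled test compound for 1 h at 4°C. Active caspase-3/7 indicator was then applied for 1 h at 4°C (time 0), or after 30 min, 2 h or 4 h at 37°C. PBS wash, then fluorescence imaging.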

caspase-8 [5] = test: Active caspase-8 by antibody, time course after warming from 4°C to 37°C; settings: EpH4 cells, 400 μM, 16 hours at 4°C, then 4 hr at 37°C
Procedure, shortened: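 EpH4 cells grown 4–5 days on glass chamber slides to form tight junctions, in DMEM with 5% FBS and 10 mM Hepes. Exposed to 400 μM FITC-labelled D-form test peptide for 16 h at 4°C (final DMSO <0.5%). Then fixed (time 0) or moved to 37°C for 30 min, 2 h or 4 h. Fixed in 2% paraformaldehyde, permeabilised, BSA-blocked, immunostained for claudin-4 and active caspase-8, then imaged.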

caspase-8 [6] = test: Active caspase-8, live-cell fluorescent indicator; settings: EpH4 cells, 16 hours of peptide, indicator added during the last hour
Procedure, shortened: as §1

EpH4 cells [7] = test: TUNEL staining
Procedure, shortened: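 EpH4 cells on chamber slides were exposed to 350 μM test compound or control peptide for 8, 16 or 24 h. Fixed in 2% PFA and permeabilised in 1% sodium citrate with 0.1% Triton X-100. TUNEL staining used a TMR-red in situ cell death kit per manufacturer. Mean ± SEM, n=3-6.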

Substance: Ac-DFYNP-amide [linear D-peptide]
- claudin-4 localization (claudin-4; linear D-peptide, co-stained with ZO-1): mis-localized
- percent apoptosis (caspase-3 positive cells) (EpH4 cells [1]; n=3-6): 12.27±0.72%
- claudin-3 localization (claudin-3; linear D-peptide): mis-localization away from tight junctions

Substance: Ac-DGYNP-amide [D(G)YNP]
- claudin-4 localization (claudin-4; 400 μM peptide, anti-claudin-4): not affected
- percent apoptosis (caspase-3 positive cells) (EpH4 cells [1]; n=3-6): 1.46±0.53%
- percentage of cells containing caspase-3 (apoptosis) (EpH4 cells [1]; 16 hours, n=3-6): 1.34±0.21%
- claudin-3 localization (claudin-3; 400 μM peptide): remained restricted to the tight junctions

Substance: {FITC}-DGYNP-NH2 [FITC-D(G)YNP]
- localization/binding of FITC-peptide at the plasma membrane (EpH4 cells [2]): binds poorly
- fluorescence intensity of FITC (EpH4 cells [2]): 18.38±9.26

Substance: LYQY [reference compound]
- claudin-4 localization (claudin-4; 350 μM peptide, anti-claudin-4): no effect

Substance: {FITC}-DFYNP-NH2
- caspase-3 and/or -7 activation, live cells (caspase-3; 400 μM, 1 hour at 4°C then 4 hours at 37°C): significantly increased
- localization/binding of FITC-peptide at the plasma membrane (3T3L1 cells [3]): does not, however, appear to bind to the plasma membranes
- claudin-4 localization, time course (claudin-4; then 30 min at 37°C): significant amount of claudin-4 mis-localization
- claudin-4 localization, time course (claudin-4; then 4 hr at 37°C): significant claudin-4 mis-localization
- claudin-4 localization (claudin-4; 800 μM peptide): mis-localization of claudin-4 away from tight junctions
- localization/binding of FITC-peptide at the plasma membrane (EpH4 cells [2]): localizes to the plasma membrane at the sites of cell junctions
- fluorescence intensity of FITC (EpH4 cells [2]): 82.71±5.80
- percent apoptosis (caspase-3 activation) (EpH4 cells [1]; 800 μM peptide, 16 hours, n=3-6): 10.58±0.83%
- caspase-3 and/or -7 activation, live cells (3T3L1 cells [4]): no caspase activation
- caspase-8 activation, time course (caspase-8 [5]): significant caspase-8 activation

Substance: NH2-C-DFYNP-C-OH (disulfide) [peptide 1]
- cells with activated caspase-3 compared to control (caspase-3; 16 hours of peptide, indicator added during the last hour): significant number of cells
- claudin-4 localization (claudin-4; 400 μM peptide, anti-claudin-4): mis-localization
- percentage of cells containing caspase-3 (apoptosis) (EpH4 cells [1]; 16 hours, n=3-6): 7.17 ± 1.24%
- cells with activated caspase-8 compared to control (caspase-8 [6]): significant number of cells
- TUNEL staining compared to control peptide treated cells (EpH4 cells [7]; 350 μM, 8, 16 or 24 hours): significantly increased
- time of peak TUNEL staining (EpH4 cells [7]; 350 μM, tested at 8, 16 or 24 hours): ~16 h

Substance: Ac-C-DFYNP-C-amide (disulfide) [disulfide-bridged D-peptide]
- percent apoptosis (caspase-3 positive cells) (EpH4 cells [1]; n=3-6): 16.46 ± 0.51%
- percentage of cells containing caspase-3 (apoptosis) (EpH4 cells [1]; 16 hours, n=3-6, listed as D-peptide): 100%

Substance: Ac-C-DFYNP-C-amide (disulfide) [peptide 3]
- percentage of cells containing caspase-3 (apoptosis) (EpH4 cells [1]; 16 hours, n=3-6): 7.96 ± 0.75%
- percentage of cells containing caspase-3 (apoptosis) (EpH4 cells [1]; 16 hours, n=3-6, listed as L-peptide): about 7%

Substance: Ac-C-DFYNP-C-OH (disulfide) [peptide 2]
- percentage of cells containing caspase-3 (apoptosis) (EpH4 cells [1]; 16 hours, n=3-6): 9.22 ± 0.65%
